Measurements: ChEMBL document CHEMBL1148584, “Effect of polyamine homologation on the transport and biological properties of heterocyclic amidines” (J Med Chem, 2006)

How the values were obtained:
L1210 [1] = experiment: Intracellular level of conjugate in L1210 cells in the presence of DFMO at 50 uM; assay type: functional, cell-based; details: Mus musculus
In short: (§1)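 L1210 cells in RPMI 1640/10% FCS with 2 mM aminoguanidine, seeded at 4 × 10⁴ cells/mL. Conjugate, with or without 5 mM DFMO, added at seeding; cells cultured 48 h, washed in cold NaCl, and extracted with 0.2 N HClO₄. Conjugate and free putrescine, spermidine and spermine quantified by ion-pair HPLC (UV 254 nm, fluorescence ex 345/em 455 nm); normalised to protein. Student's t-test, p<0.05.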

CHO [2] = experiment: Cellular uptake in CHO cells at 50 uM; assay type: ADME, cell-based, Cricetulus griseus; details: chinese hamster
In short: (§2)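 CHO (RPMI 1640, 10% FCS, 2 mM aminoguanidine) and CHO-MG (plus L-proline) cells seeded at 2 × 10⁵ cells/mL. Conjugate added 24 h after seeding and cells harvested 24 h later, then washed in cold 0.14 M NaCl and sonicated in 0.2 N HClO₄. Supernatant analysed by ion-pair reversed-phase HPLC (n-octanesulfonate), expressed as nmol/mg protein; mean ± SD of three determinations.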

CHO-MG [3] = experiment: Cellular uptake in CHO-MG cells at 50 uM; assay type: ADME, cell-based, Cricetulus griseus; details: chinese hamster; in short: as §2
[4] = Selectivity for uptake CHO cell line over CHO-MG cell line at 50 uM; assay type: functional, Cricetulus griseus
In short: (§3)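 Ratio of intracellular conjugate level in CHO over CHO-MG cells. Both lines were exposed to conjugate 24 h after seeding at 2 × 10⁵ cells/mL, for 24 h with 2 mM aminoguanidine in the medium. Levels were measured by ion-pair HPLC of perchloric extracts and normalised to protein (nmol/mg).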

L1210 [5] = experiment: Intracellular level of putrescine in L1210 cells in the absence of DFMO at 50 uM; assay type: functional, cell-based; details: Mus musculus; in short: as §1
L1210 [6] = experiment: Intracellular level of spermidine in L1210 cells in the presence of DFMO at 50 uM; assay type: functional, cell-based; details: Mus musculus; in short: as §1
L1210 [7] = experiment: Intracellular level of spermine in L1210 cells in the absence of DFMO at 50 uM; assay type: functional, cell-based; details: Mus musculus; in short: as §1
Phosphodiesterase 1 = Phosphodiesterase 1 (Bos taurus, UniProt Q01061+P14100); experiment: Inhibition of bovine calmodulin-activated cAMP dependent phosphodiesterase; assay type: protein assay
In short: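 Crude bovine heart PDE preparation containing calmodulin and Ca²⁺ (0.2 milliunit). Incubated 20 min at 37 °C with 0.1 mM [8-³H]cAMP and graded drug concentrations in 30 mM Tris-HCl, 3 mM MgSO₄, 0.6 mM AMP. Stopped with ZnSO₄; Ba(OH)₂ precipitated AMP with BaSO₄; supernatant radioactivity counted. IC50 is the concentration giving 50% inhibition.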

L1210 [8] = experiment: Intracellular level of putrescine in L1210 cells in the presence of DFMO at 50 uM; assay type: functional, cell-based; details: Mus musculus; in short: as §1
L1210 [9] = experiment: Intracellular level of spermidine in L1210 cells in the absence of DFMO at 50 uM; assay type: functional, cell-based; details: Mus musculus; in short: as §1
L1210 [10] = experiment: Intracellular level of spermine in L1210 cells in the presence of DFMO at 50 uM; assay type: functional, cell-based; details: Mus musculus; in short: as §1
L1210 [11] = experiment: Intracellular level of conjugate in L1210 cells in the absence of DFMO at 50 uM; assay type: functional, cell-based; details: Mus musculus; in short: as §1
L1210 [12] = experiment: Intracellular level of conjugate in L1210 cells in the presence of DFMO at 10 uM; assay type: functional, cell-based; details: Mus musculus; in short: as §1
CHO [13] = experiment: Cellular uptake in CHO cells at 10 uM; assay type: ADME, cell-based, Cricetulus griseus; details: chinese hamster; in short: as §2
CHO-MG [14] = experiment: Cellular uptake in CHO-MG cells at 10 uM; assay type: ADME, cell-based, Cricetulus griseus; details: chinese hamster; in short: as §2
CHO-MG [15] = experiment: Selectivity for uptake in CHO cell line over CHO-MG cell line at 10 uM; assay type: functional, cell-based; details: Cricetulus griseus; in short: as §3
L1210 [16] = experiment: Intracellular level of spermine in L1210 cells in the absence of DFMO at 10 uM; assay type: functional, cell-based; details: Mus musculus; in short: as §1
L1210 [17] = experiment: Intracellular level of conjugate in L1210 cells in the absence of DFMO at 10 uM; assay type: functional, cell-based; details: Mus musculus; in short: as §1
L1210 [18] = experiment: Intracellular level of spermine in L1210 cells in the presence of DFMO at 10 uM; assay type: functional, cell-based; details: Mus musculus; in short: as §1
L1210 [19] = experiment: Inhibition of cell growth in L1210 cells in the presence of DFMO; assay type: functional, cell-based; details: Mus musculus
In short: (§4)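 L1210 cells seeded at 5 × 10⁴ cells/mL with conjugate added at seeding; CHO/CHO-MG plated at 2 × 10³ cells/mL with conjugate added after overnight (24 h). 5 mM DFMO added together with conjugate; medium contains 2 mM aminoguanidine. After 48 h, growth read by MTT formazan absorbance at 540 nm. IC50 is 50% growth inhibition; mean of three determinations.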

[20] = Selectivity for uptake in CHO cell line over CHO-MG cell line at 25 uM; assay type: functional, Cricetulus griseus; in short: as §3
CHO [21] = experiment: Cellular uptake in CHO cells at 25 uM; assay type: ADME, cell-based, Cricetulus griseus; details: chinese hamster; in short: as §2
CHO-MG [22] = experiment: Cellular uptake in CHO-MG cells at 25 uM; assay type: ADME, cell-based, Cricetulus griseus; details: chinese hamster; in short: as §2
L1210 [23] = experiment: Intracellular level of spermidine in L1210 cells in the absence of DFMO at 10 uM; assay type: functional, cell-based; details: Mus musculus; in short: as §1
L1210 [24] = experiment: Intracellular level of spermidine in L1210 cells in the presence of DFMO at 10 uM; assay type: functional, cell-based; details: Mus musculus; in short: as §1
CHO [25] = experiment: Inhibition of cell growth in CHO cells in the presence of DFMO; assay type: functional, cell-based; details: Cricetulus griseus; in short: as §4
L1210 [26] = experiment: Intracellular level of putrescine in L1210 cells in the absence of DFMO at 10 uM; assay type: functional, cell-based; details: Mus musculus; in short: as §1
L1210 [27] = experiment: Intracellular level of putrescine in L1210 cells in the presence of DFMO at 10 uM; assay type: functional, cell-based; details: Mus musculus; in short: as §1
CHO-MG [28] = experiment: Inhibition of cell growth in CHO-MG cells in the presence of DFMO; assay type: functional, cell-based; details: Cricetulus griseus; in short: as §4

| Structure (SMILES) | Drug uptake (CHO [2]) | Drug uptake (CHO-MG [3]) | Selectivity ratio [4] | IC50 (Phosphodiesterase 1) | Drug uptake (L1210 [12]) | Drug uptake (L1210 [16]) | Drug uptake (L1210 [17]) | Drug uptake (L1210 [18]) | IC50 (L1210 [19]) | Drug uptake (L1210 [23]) | Drug uptake (L1210 [24]) | IC50 (CHO-MG [28]) | also measured |
| --- | --- | --- | --- | --- | --- | --- | --- | --- | --- | --- | --- | --- | --- |
| CNc1ccc(C2c3ccccc3N=C(NCCCNCCCCN)C2(C)C)cc1 (centres undefined) | 1.2 nmol/mg | 1.7 nmol/mg | 0.7 | 64 µM | – | – | – | – | – | – | – | – | Drug uptake (L1210 [1]): 0.62 nmol/mg; Drug uptake (L1210 [5]): 1.1 nmol/mg; Drug uptake (L1210 [6]): 2.4 nmol/mg; Drug uptake (L1210 [7]): 9.2 nmol/mg; Drug uptake (L1210 [8]): 0.08 nmol/mg; Drug uptake (L1210 [9]): 15 nmol/mg; Drug uptake (L1210 [10]): 8 nmol/mg; Drug uptake (L1210 [11]): 0.77 nmol/mg |
| NCCCCNCCCNC1=Nc2ccccc2CC1 | – | – | – | > 500 µM | 8.2 nmol/mg | 7.1 nmol/mg | 4.3 nmol/mg | 12.1 nmol/mg | > 100 µM | 14.5 nmol/mg | 3.2 nmol/mg | – | Drug uptake (CHO [13]): 11 nmol/mg; Drug uptake (CHO-MG [14]): 1.6 nmol/mg; Ratio (CHO-MG [15]): 6.9; Selectivity ratio [20]: 7; Drug uptake (CHO [21]): 15.4 nmol/mg; Drug uptake (CHO-MG [22]): 2.2 nmol/mg |
| CC1C[C@]2(C)C(NCCCNCCCCNCCCN)=Nc3ccccc3[C@@H]2N(C)c2ccccc21 (some centres undefined) | 0.66 nmol/mg | 0.66 nmol/mg | 1 | 19 µM | 1.5 nmol/mg | 9.7 nmol/mg | 0.59 nmol/mg | 5.8 nmol/mg | 1 µM | 18 nmol/mg | 0.49 nmol/mg | 27 µM | IC50 (CHO [25]): 9.1 µM; Drug uptake (L1210 [26]): 1.5 nmol/mg; Drug uptake (L1210 [27]): 0.04 nmol/mg |
| CN(c1ccccc1)C1c2ccccc2N=C(NCCCO)C1(C)C (centres undefined) | – | – | – | > 500 µM | – | – | – | – | – | – | – | – | – |
| NCCCNCCCCNCCCN [SPERMINE] | – | – | – | > 500 µM | – | – | – | – | – | – | – | > 100 µM | – |
